From the RNAGym collection of RNA variant scans (doi:10.1126/science.aae0568)
This sample holds only a part of the variants without activity.

B1: tRNA (parent)
chain: GUUCCGUUGGCGUAAUGGUAACGCGUCUCCCUCCUAAGGAGAAGACUGCGGGUUCGAGUCCCGUACGGAACG

Variants of: B1
Test: yeast fitness relative to wild type (ratio to wild type); higher = fitter; tRNA-Arg(CCU), competitive growth, 37 C, YPD
Outline: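 A pool of Saccharomyces cerevisiae strains, each with a tRNA-Arg(CCU) gene variant at the native genomic locus, was competed in YPD at 37°C for 24 hours across six parallel replicates. The variants had been chemically synthesised at a 3% per-site mutation rate over 69 sites, and gene amplicons before and after competition were read by 100-nucleotide paired-end sequencing. Darwinian fitness relative to wild type rested on changes in genotype frequencies. Genotypes required ≥ 100 starting reads, and estimates < 0.5 were set to 0.5.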

| Variant | yeast fitness |
| --- | --- |
| C27U C31U G67C | 0.727 |
| C27G C33U A40G C49U A69C | 0.703 |
| C27G C31G C61G A69U | 0.55 |
| C27G C49U C60A | ≤ 0.5 |
| C27G G39A C61G C62G | ≤ 0.5 |
| C27G C46U G50A | 0.599 |
| C27U C31A G63A | ≤ 0.5 |
| C27U C29A G38C A57G A65C C66A | ≤ 0.5 |
| C27G U53C | ≤ 0.5 |
| C27U A36G G50A G58A A69C | ≤ 0.5 |
| C27U C29A C55G A65G | ≤ 0.5 |
| C27G C33A A65U | ≤ 0.5 |
| C27U A40G C55U G56A U64G A69U | ≤ 0.5 |
| C27U C30U C62A | 0.564 |
| C27G G39C G52A | ≤ 0.5 |
| C27U C49U | 1 |
| C27G G44C A45G U64G | ≤ 0.5 |
| C27U C33G A43G A45C C55A | ≤ 0.5 |
| C27U A42U U53G G68C | 0.545 |
| C27U A37U C66U | 0.542 |
| C27G A43C C66A | ≤ 0.5 |
| C27U A36C G56C G68A A70U | ≤ 0.5 |
| C27G G39A C46U C66U | ≤ 0.5 |
| C27G U47G C49U C66U | 0.584 |

| Variant | yeast fitness |
| --- | --- |
| C27G C31U G68A | ≤ 0.5 |
| C27U C29U C49U | 0.71 |
| C27U C29U C49G | ≤ 0.5 |
| C27G G52A C60G A69U A70C | 0.514 |
| C27G G63A C66G | ≤ 0.5 |
| C27U A36C G39C G48C G63U | 0.547 |
| C27G C49U A65U | ≤ 0.5 |
| C27U C29U C60U A69G | 0.565 |
| C27G C31G U54G A70C | ≤ 0.5 |
| C27G C31U U53C | 0.573 |
| C27U A42U C62U | 0.559 |
| C27G C61A | 0.582 |
| C27G C61G | 0.554 |
| C27G U28A A65U A70U | 0.558 |
| C27U C33G C55G C61U | 0.539 |
| C27U A36G A37G G56C | ≤ 0.5 |
| C27G C29A C55G | ≤ 0.5 |
| C27G U28C A45C G48A C55A | 0.601 |
| C27G C29A G52C | ≤ 0.5 |
| C27G G68A | 0.607 |
| C27G A45U G67A | ≤ 0.5 |
| C27G C34G A57G G67C A69U | ≤ 0.5 |
| C27G G56A A65G | 0.535 |
| C27G C55G | ≤ 0.5 |

| Variant | yeast fitness |
| --- | --- |
| C27G C55U | ≤ 0.5 |
| C27U C49A U64C | 0.756 |
| C27G C46U G51A | 0.633 |
| C27G G39A C66U G68C | 0.575 |
| C27G C33U A69C | 0.544 |
| C27G C33A U47A | ≤ 0.5 |
| C27U C46G C66G A69G | ≤ 0.5 |
| C27G G41A A57C C62A | ≤ 0.5 |
| C27G C30U A42U | 0.651 |
| C27G G51A G63C | ≤ 0.5 |
| C27U C29G A42G | ≤ 0.5 |
| C27G G50A | 0.654 |
| C27G C31U A42G U53C | ≤ 0.5 |
| C27G C29A C33A A43C | 0.574 |
| C27G G39A C46U G67A | 0.581 |
| C27U C33U C60G | 0.628 |
| C27U A43C A70U | 0.749 |
| C27G G50C C60G | ≤ 0.5 |
| C27U C46U G48A | 0.888 |
| C27U A36C G68C | 0.602 |
| C27U A43C U59A C62U | 0.517 |
| C27G C30U G39C A40U G44C U47A G48A U53C C60A | ≤ 0.5 |
| C27G G48A G51A | 0.527 |
| C27G A43U U59G G68C | ≤ 0.5 |

| Variant | yeast fitness |
| --- | --- |
| C27U C33G A43G G48A G52A | ≤ 0.5 |
| C27G C46U C61G G68U | ≤ 0.5 |
| C27U C31U G51C C66A | ≤ 0.5 |
| C27G C33A | 0.593 |
| C27G C33G | 0.524 |
| C27U C30U U53A | 0.62 |
| C27G U32A G41A | 0.671 |
| C27G C30G A43C | ≤ 0.5 |
| C27G A43G U47G A70G | ≤ 0.5 |
| C27U C34A | 0.728 |
| C27U C34G | 0.698 |
| C27U C31U A40U A45U C49G G63A | 0.589 |
| C27U C34G C62A | 0.586 |
| C27G G38A | 0.745 |
| C27U A65C A70C | 0.69 |
| C27U A43G G52C C62U G63A | ≤ 0.5 |
| C27G C33A G48A G51C | ≤ 0.5 |
| C27G A69C | 0.654 |
| C27G A69G | 0.652 |
| C27U C33G A43G A57G C61U C62U | 0.509 |
| C27G C31A A37C G50A C61G | ≤ 0.5 |
| C27G C46U C62U G68C | ≤ 0.5 |
| C27G U28A C30G C31U G67A | 0.519 |
| C27G U28A | 0.596 |

| Variant | yeast fitness |
| --- | --- |
| C27G G41C | 1.01 |
| C27G C30A | 0.632 |
| C27G C30U | 0.619 |
| C27G G41C G68C | 0.626 |
| C27G G41C C66U | 0.747 |
| C27G G56A A70U | 0.531 |
| C27G U32C U54C C62U | ≤ 0.5 |
| C27G G39A G67A | 0.59 |
| C27G G39C C61U | 0.577 |
| C27U C30G U32C A70U | 0.585 |
| C27U C33U A36U G63C | 0.541 |
| C27G C46G U53G G58C G68A | ≤ 0.5 |
| C27G C30G C33G A37C G52C | ≤ 0.5 |
| C27U C31G A69U | 0.624 |
| C27U C33G G39A A43G A57G C61U C62U | ≤ 0.5 |
| C27G G48C A57U | ≤ 0.5 |
| C27G A57C C62U | 0.511 |
| C27G C29G G51C | ≤ 0.5 |
| C27G C29A A43U | ≤ 0.5 |
| C27U C34G A37C | ≤ 0.5 |
| C27G G39A C46U A70G | ≤ 0.5 |
| C27G G39A C46U G68A | ≤ 0.5 |
| C27G C46A G51A | 0.525 |
| C27G C31U A37G G58C | ≤ 0.5 |

| Variant | yeast fitness |
| --- | --- |
| C27G U32C A42C G48C C55G C60U G68C | ≤ 0.5 |
| C27G C46U C60U A69U | ≤ 0.5 |
| C27G C49U A65U A70G | ≤ 0.5 |
| C27G C34A A40G | 0.644 |
| C27G C33G G39A C46U C61U A69U | 0.585 |
| C27U C46U G67U | 0.626 |
| C27U C49U C60A C61A | ≤ 0.5 |
| C27G C46U C60U | 0.626 |
| C27G C30G C31U U54C | ≤ 0.5 |
| C27U C31G A43C C49G G52C | ≤ 0.5 |
| C27U A36C G39C G48C G63U A70U | 0.636 |
| C27G C30G U64G | ≤ 0.5 |
| C27U A43C C60A | ≤ 0.5 |
| C27G C49U C62U A65U | ≤ 0.5 |
| C27G C31G U53A G56A G63A | 0.534 |
| C27G U47C | 0.652 |
| C27U C30G A40G G51C U64C | ≤ 0.5 |
| C27U C29A A36U A40C G52C | 0.583 |
| C27U C31A A69C | 0.598 |
| C27G C31U C49G G58C | ≤ 0.5 |
| C27U A36U G38C A43C G63A | ≤ 0.5 |
| C27G C33U A45U | 0.568 |
| C27U A45G C49G A65C | ≤ 0.5 |
| C27U A36U G38C A43C | ≤ 0.5 |

| Variant | yeast fitness |
| --- | --- |
| C27U C31G A43C C49G G52C U59G | ≤ 0.5 |
| C27U C31G A43C C49G G52C U59A | 0.54 |
| C27U C33A C60U C62G | ≤ 0.5 |
| C27U A43U C55U A69C | ≤ 0.5 |
| C27G A65G C66G | ≤ 0.5 |
| C27U C31G C55G | ≤ 0.5 |
| C27G C46A C49G | 0.704 |
| C27G C31G | 0.74 |
| C27G C31U | 0.772 |
| C27G C31A | 0.501 |
| C27G C33G C55A | ≤ 0.5 |
| C27G C30A U47C | 0.535 |
| C27G C34G C55G U59C C60U G67U | ≤ 0.5 |
| C27G C31A C46A G56C | ≤ 0.5 |
| C27G C31G A69U | ≤ 0.5 |
| C27U C33A | 0.618 |
| C27G A45U C55A G56A | ≤ 0.5 |
| C27G G48C G56C | ≤ 0.5 |
| C27U C33G A43G U53C A57G C61U C62U A70G | ≤ 0.5 |
| C27G U32G A42C | ≤ 0.5 |
| C27G C34A C60A | 0.551 |
| C27U A43G | 0.898 |
| C27U A43C | 0.965 |
